Experimental data: the RNAGym collection of RNA variant scans (doi:10.1126/science.aae0568)
Variants at the floor of the assay were thinned out.

B1: tRNA (parent)
chain: GUUCCGUUGGCGUAAUGGUAACGCGUCUCCCUCCUAAGGAGAAGACUGCGGGUUCGAGUCCCGUACGGAACG

Variants of: B1
Experiment: yeast fitness relative to wild type (ratio to wild type); higher = fitter; tRNA-Arg(CCU), competitive growth, 37 C, YPD
Method in brief: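 Amplicons of the tRNA-Arg(CCU) gene were sequenced, 100-nucleotide paired-end, from the start population and from each end population of a pooled yeast competition. The competition, in six parallel replicates, lasted 24 hours in YPD at 37°C. Fitness relative to wild type was calculated from changes in genotype frequencies. Genotypes had to have ≥ 100 starting reads, and estimates < 0.5 were set to 0.5.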

Row | Variant | yeast fitness
1 | A42C A57C | 0.62
2 | U3C U8A G25A A45G | 0.578
3 | C27U U28A U32A C34U A36C C55A | 0.543
4 | C5G U7A A42C | ≤ 0.5
5 | C5U C24A | 0.597
6 | G12C C29A | 0.684
7 | C5A G6A U16A A45G G50A | ≤ 0.5
8 | C31G A40G C49U G50C A70C | ≤ 0.5
9 | C5G G44C C49U U59G | ≤ 0.5
10 | C33U G39A A57G C66U | 0.557
11 | A15U C34G | ≤ 0.5
12 | C4A G25U A65C | ≤ 0.5
13 | C4A C61U | 0.911
14 | C22A C27A G52C G63A | ≤ 0.5
15 | U32G A40U | 0.624
16 | G12A U16C C27A U54A | ≤ 0.5
17 | G25C C29G A40U | ≤ 0.5
18 | U19C C27A U54G | ≤ 0.5
19 | U3A U26C U59C | ≤ 0.5
20 | U7A C34U C66G | ≤ 0.5
21 | U2C U3C C34U | 0.571

Row | Variant | yeast fitness
22 | A20G A37U C62A | ≤ 0.5
23 | A20C U59C | 0.749
24 | C27A G41C | 1.18
25 | C24A A45G A65U | 0.552
26 | U7A A40U | 0.714
27 | U3A C31G A43U | 0.597
28 | C29A G44A A70G | 0.804
29 | U2G C46A G68C | ≤ 0.5
30 | G9A A37C C62G | ≤ 0.5
31 | C5U U7G C30U G51C C61A | ≤ 0.5
32 | U8G G17A A70C | ≤ 0.5
33 | A15C G23C G39C G63A A69C | ≤ 0.5
34 | C33A A36C C46G C62G A69U | ≤ 0.5
35 | G17C C31A C60A A65U | 0.532
36 | G6A C22U G23C C49G U53G A57G | ≤ 0.5
37 | C5G U13G C22G C29G A40U U54C C61G | 0.567
38 | C30G U59G C66A | ≤ 0.5
39 | G10C G18A G58A C66G | ≤ 0.5
40 | A14U C55A U59G A65C | 0.561
41 | U2A C4A C46G G52A | ≤ 0.5
42 | C4A C24U | 0.733

Row | Variant | yeast fitness
43 | A15C C24G A69U | 0.533
44 | C29G G41A U47G | ≤ 0.5
45 | G6A C29A G67C | ≤ 0.5
46 | A15G C30A A65C | 0.609
47 | C5G G51C | 0.761
48 | C5U C22U A37C G48U C55A | ≤ 0.5
49 | U26A C27A U28A C34U | ≤ 0.5
50 | A45G G67A | 0.961
51 | C22U G44C | 0.812
52 | U7G U64A | 0.971
53 | U2G C31U U54G | ≤ 0.5
54 | C4A A37U G50C | ≤ 0.5
55 | C30A U53G C60G C62A A70U | 0.515
56 | C30U G51A C66U A70C | ≤ 0.5
57 | U8A G25C A37C C66U | ≤ 0.5
58 | A15U C24U A37G | ≤ 0.5
59 | G6A U35A C62A C66G | 0.694
60 | C11G C31G | 0.555
61 | C22U U26A C29U U54C C66U | ≤ 0.5
62 | A45G G51A G67A | 0.601
63 | U3G G17C C33A U53G U54A | ≤ 0.5

Row | Variant | yeast fitness
64 | C4G C11G C55U G63A | ≤ 0.5
65 | C5U G39A A45C | 0.76
66 | U7A U59C | 0.662
67 | C4G U13C | 0.886
68 | G51A G58C | 0.901
69 | U3A A40C U47A | 0.647
70 | U47G U54C | 0.504
71 | C4U C60U C62A | ≤ 0.5
72 | A45U G50A | 1.01
73 | G51C C60G G67U | ≤ 0.5
74 | U16A G48C C55G G67C A70U | 0.604
75 | G12A G25C C60U A69C | ≤ 0.5
76 | C4U A15U G68A | ≤ 0.5
77 | U3G A20C | 0.987
78 | A40G C46U C60G C66G | ≤ 0.5
79 | U3C C22G G52C G67C | ≤ 0.5
80 | U16G C22U G25A | ≤ 0.5
81 | C5A A14G C22G C60U C61U | ≤ 0.5
82 | G18A C31U A70G | 0.726
83 | C27G C34G C46U C49U | ≤ 0.5
84 | G9C A43U C49A | ≤ 0.5
